In test [1] the target is T1, Cruzipain (Trypanosoma cruzi, UniProt P25779). The experiment in a line: Inhibition of Trypanosoma cruzi cruzain assessed as Z-Phe-Arg-aminomethylcoumarin cleavage.
Test [2] is described as follows: Inhibition of beta lactamase. In outline:
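AmpC β-lactamase (1 nM final) with CENTA substrate (100 μM final; Km 48 μM) in 50 mM potassium phosphate, pH 7.0. Cleavage was read as absorbance at 405 nm over 3 min, and activity was taken from initial rates. Each compound was run twice: without Triton X-100 after a 5 min enzyme preincubation before substrate, and with 0.01% Triton X-100 with no preincubation. Inhibition was then compared between the two conditions.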

In test [3] the target is T1, Cruzipain. The experiment in a line: Inhibition of Trypanosoma cruzi cruzain assessed as Z-Phe-Arg-aminomethylcoumarin cleavage by competitive binding assay. In outline: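 Cruzain (0.4 nM) in 0.1 M sodium acetate pH 5.5, 5 mM DTT, 0.01% Triton X-100. Each compound tested at four or more concentrations against seven Z-FR-AMC levels (0.31-20 μM, 2-fold steps). Activity from initial rates over 5 min. Ki derived from Lineweaver-Burk and Dixon plots.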

For orientation: IC50 means the midpoint of a concentration-inhibition curve. As a reminder, the Ki is the dissociation constant of the complex between target and ligand, obtained from inhibition or displacement.

SMILES strings stand for the structures. Calls of active or inactive are those of the source. The rule behind the calls is not given here.

T1 sequence (P25779 whole entry): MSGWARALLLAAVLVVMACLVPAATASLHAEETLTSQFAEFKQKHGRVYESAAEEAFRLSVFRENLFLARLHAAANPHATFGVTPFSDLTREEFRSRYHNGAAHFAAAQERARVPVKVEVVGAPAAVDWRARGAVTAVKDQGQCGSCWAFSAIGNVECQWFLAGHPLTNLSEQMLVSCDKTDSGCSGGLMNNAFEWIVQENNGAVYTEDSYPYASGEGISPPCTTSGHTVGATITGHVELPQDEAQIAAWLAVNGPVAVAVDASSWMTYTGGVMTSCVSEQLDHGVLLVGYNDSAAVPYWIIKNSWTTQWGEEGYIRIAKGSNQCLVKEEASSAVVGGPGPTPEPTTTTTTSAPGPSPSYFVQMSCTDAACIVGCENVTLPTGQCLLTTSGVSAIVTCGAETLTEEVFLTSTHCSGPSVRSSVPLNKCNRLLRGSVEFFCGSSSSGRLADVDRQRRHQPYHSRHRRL

Regarding `Cc1cc(C(=O)NCC(=O)OC(C(=O)Nc2cc(C(F)(F)F)ccc2Cl)c2ccccc2)ccc1[N+](=O)[O-]` (stereo unspecified), the IC50 on Cruzipain [1] came to 400 nM. Besides, the inhibition result in test [2] is “inactive”.
The like results for `COCCn1c(C)cc(C(=O)COC(=O)CNC(=O)c2ccccc2)c1C` were, in that order, 18000 nM and “inactive”.
Consider `CC(C)C(NC(=O)c1ccco1)C(=O)NCC(c1ccco1)N1CCCCC1` (stereo unspecified), for which the half-inhibitory concentration (IC50) on Cruzipain [1] was found to be 7000 nM. For the same molecule, the inhibition constant Ki at Cruzipain [3] worked out at 6000 nM. The inhibition entry in test [2] is “inactive”.
For the molecule `O=C(CNC(=O)c1ccc(Cl)cc1)OC(C(=O)Nc1ccc(Cl)cc1C(F)(F)F)c1ccccc1` (stereo unspecified), the IC50 at Cruzipain [1] stood at 700 nM. Also, the inhibition result in test [2] is “inactive”.
On to `Clc1ccc2[nH]c3c(NCCCN4CCOCC4)ncnc3c2c1`, for which the Ki at Cruzipain [3] turned out to be 2000 nM.
Take `Cc1cc(NC(=O)COC(=O)C(Cc2ccccc2)NC(=O)c2ccco2)no1` (stereo unspecified): the concentration for half-maximal inhibition (IC50) at Cruzipain [1] amounted to 38000 nM. Besides, the inhibition entry in test [2] is “inactive”.
The like results for `CC(NC(=O)c1ccccc1Cl)C(=O)OC(C(=O)Nc1cc(C(F)(F)F)ccc1Cl)c1ccccc1` (stereo unspecified) were, in that order, 11000 nM and “inactive”.
In the case of `COc1ccc(NC(=O)COC(=O)C(CC(C)C)N2C(=O)C3CC=CCC3C2=O)cc1Cl` (stereo unspecified), on Cruzipain [3], the Ki came to 800 nM.
For `Cc1ccccc1OCC(=O)NCC(=O)OCC(=O)c1ccc2ccccc2c1`, the 50% inhibitory concentration (IC50) on Cruzipain [1] stood at 700 nM. Moreover, the inhibition result in test [2] was “inactive”.
The like results for `O=C(CNC(=O)c1ccc(Cl)cc1)OCC(=O)c1ccc2c(c1)OCCO2` were, in that order, 500 nM and “inactive”.
The like results for `COc1ccc(Cl)cc1NC(=O)COC(=O)C(CC(C)C)N1C(=O)C2CC=CCC2C1=O` (stereo unspecified) were, in that order, 1000 nM and “inactive”.
Turning to `O=C(CNC(=O)c1ccccc1)OC(C(=O)Nc1cc(C(F)(F)F)ccc1Cl)c1ccccc1` (stereo unspecified), at Cruzipain [1], the IC50 came out at 300 nM. For the same molecule, on Cruzipain [3], the Ki is 65 nM. Further, the inhibition result in test [2] is “inactive”.
With `Cc1cc(NC(=O)COC(=O)C(Cc2c[nH]c3ccccc23)NC(=O)c2ccc(F)cc2)no1` (stereo unspecified), the half-maximal inhibitory concentration (IC50) on Cruzipain [1] was determined as 3000 nM. Moreover, the inhibition entry in test [2] was “inactive”.

The record behind these values is ChEMBL document CHEMBL1177731, “Complementarity between a docking and a high-throughput screen in discovering new cruzain inhibitors” (J Med Chem, 2010).
